What all share (format): functional
Experiment [1] can be described thus: Antioxidant activity assessed as oxygen scavenging activity measured every 30 sec for 5 min by UV-vis spectrophotometer analysis. In outline: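 Superoxide generation uses pyrogallol autoxidation: sample plus pyrogallol (60 mM stock in 1 mM HCl) in 0.05 M Tris-HCl, pH 7.4. A325 is recorded every 30 s for 5 min. Scavenging comes from the absorbance increase over 5 min relative to no-sample control; IC50 from dose–response curve, mean ± SD (n = 3).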

The nature of experiment [2]: Antioxidant activity assessed as DPPH radical scavenging activity incubated for 30 mins under dark condition by microplate reader analysis. In outline:
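The radical solution is made from […] methanol solution and mixed with sample dissolved in methanol (ultrasonication at 40 °C). Incubation is 30 min dark at room temperature with read-out at A519. % scavenging vs no-sample blank; IC50 (final concentration giving 50% scavenging) from dose–response curve by linear regression, mean ± SD (n = 3).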
On the technique in general: The DPPH test is a chemical assay of radical scavenging.

Experiment [3] deals with HT-22. In words: Antioxidant activity in mouse HT-22 cells assessed as OH scavenging activity by chromogenic analysis. Details: concentration or dose not given beside the values.
Experiment [4] is described as follows: Antioxidant activity assessed as ABTS radical cation scavenging activity incubated for 10 mins under dark condition by microplate reader analysis. In short, it runs like this:
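ABTS˙+ is generated from 7.4 mM (NH4)2ABTS and 2.6 mM K2S2O8 solutions mixed 1:1 and kept dark at 27 °C for 12 h. It is diluted about 1:20 with water, then mixed with methanolic samples for 10 min dark at 27 °C and read at A734. % scavenging vs no-sample blank; IC50 from dose–response curve by linear regression, mean ± SD (n = 3).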

In experiment [5] the test system is HT-22. In words: Antioxidant activity in mouse HT-22 cells assessed as OH scavenging activity measured for 24 hrs by CCK-8 analysis. In outline: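 HT22 cells are grown in DMEM/10% FBS at 37 °C, 5% CO2, seeded at 1 × 10^4 per well and left to adhere for 24 h. They are pretreated with sample at 50 μM final for 24 h (model group: medium), then exposed to Fenton reagent (200 μM H2O2 + 200 μM FeCl2) for 24 h. Medium is removed and CCK-8 added for 2 h; survival from A450, five wells per sample.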

`O=C1C[C@@H](c2ccc(O)cc2)Oc2cc(O)cc(O)c21` [NARINGENIN]: the half-maximal inhibitory concentration (IC50) was 24.2 µM in experiment [1], 1730 µM in experiment [2] and 13 µM in experiment [4]. In addition, the Activity with HT-22 [3] stood at 33.85%; in the experiment on HT-22 [5], 80.65%.
Consider `O=c1c(O)c(-c2ccc(O)cc2)oc2cc(O)cc(O)c12` [KAEMPFEROL], for which the values for the IC50 in experiment [1], in experiment [2] and in experiment [4] were 81.6 µM, 15.5 µM and 4.73 µM, respectively. For the same molecule, the Activity with HT-22 [3] was 74.46%; in the experiment with HT-22 [5], 69.4%.
`Cc1c(C)c2c(c(C)c1O)CCC(C)(C(=O)O)O2` (centres undefined) [TROLOX]: the figures for the IC50 in experiment [1], in experiment [2] and in experiment [4] were 963 µM, 19.8 µM and 10.3 µM, respectively.
In the case of `O=c1cc(-c2ccc(O)cc2)oc2cc(O)cc(O)c12` [APIGENIN], the concentration for half-maximal inhibition (IC50) in experiment [1] came out at 68.9 µM; in experiment [2], 2760 µM; in experiment [4], 18.2 µM. Further, the Activity in the experiment with HT-22 [3] was found to be 33.26%; with HT-22 [5], 73.32%.
As to `O=c1c(-c2ccc(O)cc2)coc2cc(O)cc(O)c12` [GENISTEIN], the concentration for half-maximal inhibition (IC50) was determined as 88.8 µM in experiment [1], 1230 µM in experiment [2] and 10.2 µM in experiment [4]. Further, the Activity with HT-22 [3] is reported as 36.39%; in the experiment with HT-22 [5], 68.54%.
Consider `O=C1O[C@H]([C@@H](O)CO)C(O)=C1O` [ASCORBIC ACID], for which, in the experiment with HT-22 [3], the Activity worked out at 84.27%.

Broadly, the IC50 is the concentration that gives 50% inhibition.

(Values after ChEMBL document CHEMBL5252566, “Antioxidant mechanisms and products of four 4',5,7-trihydroxyflavonoids with different structural types” (RSC Med Chem, 2023).)
